Measurements: the EternaBench riboswitch data

System: MS2 coat protein
Assay: apparent Kd, MS2 coat protein; higher = weaker binding; RNA-MaP array; FMN 200 µM where present
Outline: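 Two titrations, one without ligand and one with constant ligand, were run with SNAP-549-labelled MS2 coat protein from 0.7 or 1.5 nM, doubling to 3 µM. The targets were designs transcribed by stalled E. coli RNA polymerase on Illumina sequencing-chip clusters, in 100 mM Tris-HCl pH 7.5, 80 mM KCl, 4 mM MgCl2, BSA, DTT, yeast tRNA and Tween-20. The apparent Kd is the median of filtered per-cluster binding-curve fits, with green signal normalised to red-channel RNA signal and control-cluster median Fmax.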

[1] = designed as: OFF switch for flavin mononucleotide, no ligand
[2] = ligand present: flavin mononucleotide, designed as: OFF switch for flavin mononucleotide
[3] = designed as: ON switch for flavin mononucleotide, no ligand
[4] = ligand present: flavin mononucleotide, designed as: ON switch for flavin mononucleotide

Sequence	apparent Kd [1]	apparent Kd [2]	apparent Kd [3]	apparent Kd [4]
AGAAACUACGAGAAGGACAUAUGACCAAGAACAAACAUGAGGAUCACCCAUGUAGGAUAUCGUAGUUUCAGGAUCGUGAGAUCA	6.29 nM	12.9 nM	–	–
AUGCUUCACACAGGAUAUACAUGAGGAUCACCCAUGUGUCCAAAGUAGCCGACACGAGCUACGUCGUAGAAGGGUGUGAAGCAU	18.8 nM	87.3 nM	–	–
AAUUAACAUGAGGAUCACCCAUGUGAGGAUAUGGUAUUAUUUGGACAGUUAUGAUAUACCAGAAGGCACAAAUA	32.6 nM	45.9 nM	–	–
AAGAGUAGAGGAUAUACAUGAGGAUCACCCAUGUAAUCCAGAUAAGGAAGCAUGGCGUGUAGAAGGCUGCAUGA	38.5 nM	42.4 nM	–	–
CUCAUGUGAGGAUAUGUGAUCAACCUUCUGUAUAGAUGAUUACAGAAGGCACAUGAGGAUCACCCAUGUAGAUC	106 nM	125 nM	–	–
GUUAAUUAGUGAGGAUAUACAGAGAGUGAAGCUGUAGAAGGCACAUUCCUCAAGACAUGAGGAUCACCCAUGUGAUAAUAAGAU	37.4 nM	105 nM	–	–
GUCGUGUGAGGAUAUCUGAUGUCUAACUUCGGUUAGACAUCAGAGAAGGCACAUGAGGAUCACCCAUGUCCGAC	195 nM	298 nM	–	–
UGAUAACAUGUAGGAUAUGCAGCAUUGACCACUGCAGAAGGACAUGAGGAUCACCCAUGUAUCCAUACUAUGGGAUCACGCAAU	24 nM	85.5 nM	–	–
UUAUAUAGGUAGGAUAUCGAUAUUAAUUAUUAUCGAGAAGGGUCUACAUGAGGAUCACCCAUGUUAGCAUGUAU	28.9 nM	32.9 nM	–	–
GUUUAGUGAGGAUAUGUGGCGUCGAUCGAGCGCGGUCUGCUACAGAAGGCACAUGAGGAUCACCCAUGUUUCUC	258 nM	371 nM	–	–
ACCUCACAUGAGGAUCACCCAUGUUAGGAUAUCUCGGUGCCCUGCAGGCAGUGGCACCAGAGAAGGAACGUGCA	19.2 nM	24.2 nM	–	–
CGGCUACCCAGUAUGGGUAUUUUUACAGAAGGCCAGGCACAUGAGGAUCACCCAUGUCAAGUUUUGGAGGAUAUGUUAGUGUCG	–	–	5.58 nM	4.25 nM
UCGCUCCGUGUAGGAUAUCGCCGUUCUAUUCGGCGAGAAGGACAUGAGGAUCACCCAUGUAUGUUAUUAUCACGCGUGGCGCAA	16 nM	19.1 nM	–	–
GGUUGGCGAGGAUAUACAUGAGGAUCACCCAUGUGGUCCUGAGGCUGAUCAAGCCUAUGUAGAAGGCGCAAAUC	215 nM	38.1 nM	–	–
CAGCUGAAAGUCAGGAUAUCUAGAGCGAUAGCUCUAGAGAAGGGACAUGAGGAUCACCCAUGUCACUCCAGCUG	17.1 nM	20.4 nM	–	–
GUAGCAUACCAAGGAUAUUCAUAUAAUAAGUAAACAUGAGGAUCACCCAUGUAGCGAGAGCCUUGGGAGAAGGUGGAAUGCUAC	–	–	58.7 nM	46.7 nM
AUAUAUAUAAGGUAGGAUAUACUAAAGUAAACAUGAGGAUCACCCAUGUAAAGAAAGAAACUCAUGUAGAAGGACCAUAUAUAUAU	–	–	171 nM	36.5 nM
GUAGCAACAUGAGGAUCACCCAUGUAGGAUAUCGCUAUUGUAAUCAUGAAACAUGAUUACAAUAGCGAGAAGGACAUAUGCUAA	8.33 nM	10.7 nM	–	–
ACAUGAGGAUCACCCAUGUAUUACAUGGUUAAGUUUAUAAACAGAAGGCGAUAAUACUUAUUGUUCGAGGAUAUGUAAUCAAUU	113 nM	84.1 nM	–	–
ACCAAUGCAGGAUAUACAUGAGGAUCACCCAUGUAUAACCUACAUAGGUGAUCAUCAUGUAGAAGGGCAUUGGA	14.6 nM	15.1 nM	–	–
AAUUAAUUGUAGAAGGUACUUAAUUAUGUUAUGUAAGGAUAUACGUAAUUAUUACGUCUUGUAUGACAUGAGGAUCACCCAUGU	–	–	12.9 nM	11 nM

Sequence	apparent Kd [1]	apparent Kd [2]	apparent Kd [3]	apparent Kd [4]
GAGUGGAAGGCCGCUACAUGAGGAUCACCCAUGUGCUAAGCACAGGAUAUCGCGUGGGCCCGACGCGAGAAGGGUGACGGCCUG	–	–	582 nM	246 nM
AAAAAACAUGAGGAUCACCCAUGUGAGGAUAUCACUAGUCAGUCCUCGGAGUGAGUUCUGAGAAGGCACAUAAA	118 nM	106 nM	–	–
GGAAAUCAUGUAGGAUAUGCAUGGCGACGCUACGCAGAAGGACAUGAGGAUCACCCAUGUUAUAGCGUCCGAGAAAGGAUGCAA	34.5 nM	53.4 nM	–	–
AAUUGACACGUAGGAUAUCGAACUAUUUUAACACGAGAAGGACGUACAUGAGGAUCACCCAUGUUUAAUGGUGUAGAUAAGUUG	70.9 nM	188 nM	–	–
UGCUGGGAAUCAGGAUAUACGUGGUAUCCUGAGCACAUGAGGAUCACCCAUGUAGAAGGGAUUCCGCGGUGAGAUUCCGAAACA	4.97 nM	5.45 nM	–	–
UCGCUGCGAGGAUAUACAUGAGGAUCACCCAUGUACGGGUCCGGGUCUUUGUCUAUUGGUAGAAGGCGCAGUGA	55.7 nM	175 nM	–	–
UAAAUCUUGUAAGGAUAUACACGAGAUUCAAGUGUAGAAGGUACUUACAUGAGGAUCACCCAUGUAUACAUGGAUAAUAUAUAU	–	–	206 nM	32.2 nM
AUCGGAAUGUAGAAGGGUGACAUGAGGAUCACCCAUGUACAAAUGCGUUUUUCGGUAAUUGAUCCACAGGAUAUACUGUCCGAG	–	–	1080 nM	794 nM
CAGUGCUGUUGAGAGGAUAUGCGGCGACGGACAUGAGGAUCACCCAUGUUAGCGACAGCGUUGCGGCAGAAGGCUCUGCCCACUG	–	–	11.2 nM	10.4 nM
AUUACAUGAGGAUCACCCAUGUACGGCACGUUUCAAAACAGUGAGGAUAUACGAUAUGUAGGAACGUAGAAGGCACUGGGUGCA	–	–	82.7 nM	35.9 nM
GAAACGCUUGACAUGAGGAUCACCCAUGUUAGAUUGUUAUGUCAGGAUAUAGUCUAGAAACUAGACUAGAAGGGAUAUGUUUCU	–	–	438 nM	107 nM
AACGAGGCAGGAUAUACAUGAGGAUCACCCAUGUGCUUGCAUGGCGUGGGAAGUCAUCGUAGAAGGGCCAUGCC	154 nM	74.2 nM	–	–
CCCUAGGUAGGAUAUACUUGGGCUCGGCUGAUGUGCUUAAAACAUGAGGAUCACCCAUGUAGAAGGACUAAGGC	15.3 nM	12.9 nM	–	–
CCGUGAGCAGGAUAUACAUGAGGAUCACCCAUGUCCGAUCCAAACAUGGGAAAAGAAGGUAGAAGGGUUUGAGG	28.5 nM	36.1 nM	–	–
UUAUUAUAUGUAGGAUAUGCAUAUUACUAUUGUGCAGAAGGACAUGAGGAUCACCCAUGUAUAUUAUUAUUAUAUAUUAUAUAU	15.8 nM	15.7 nM	–	–
GUGGUCAGACAUGAGGAUCACCCAUGUGGAAUAAAUAACGGACAGGAUAUCGAAUAUAGGAUAUACGAGAAGGGUUGAUUGGUG	–	–	83.7 nM	106 nM
AAAGUGUCAGGAUAUUGUUAGUUUAGUUGUUUGUAUUAGUUCGAGAAGGGACAUGAGGAUCACCCAUGUUGAAA	34 nM	32.9 nM	–	–
AAGAAGUGAGGAUAUGUAUCAGUAUAGUUGCCUAUACUGAUGUAGAAGGCACAUGAGGAUCACCCAUGUCCUAA	20.8 nM	25 nM	–	–
UUGCCUCAGAACAUGAGGAUCACCCAUGUGCUGCGGGCAACGUAGGAUAUGAUGGUUUGAUACCAUCAGAAGGAUGAUGGUACC	–	–	5.4 nM	5.21 nM
AGAAACUACGAGAAGGACAUGUGGUCCUUCAGUUACAUGAGGAUCACCCAUGUAGGAUAUCGUAGUUUCAGGAUCGUGAGAUCA	40.8 nM	12.3 nM	–	–
GCCAUCACAUGAGGAUAUGCUCGGGUUUCCCGAGCAGAAGGCAUGUCAUAGGACAUGAGGAUCACCCAUGUAGUUAAGAUGGCA	–	–	507 nM	17.1 nM
